Assay outcomes (PubChem)
KDM4C inh: inhibitors of GASC-1 (KDM4C) histone demethylase, primary screen, biochemical, single concentration HTS; hit rate 0.15% among 96,000; GST-KDM4C 2-372, H3K9me3 peptide, LANCE TR-FRET; Lysine-specific demethylase 4C (Homo sapiens), Q9H3R0; AID 720574, 2013; inhibition, % at 12.5 µM;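 active = mean replicate inhibition above about 25%, with at least 55% of replicates also reaching it, limit read from the data, passing the limit was not always enough; inconclusive = only one of those two conditions met; inactive = neither condition met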
Target sequence (Q9H3R0 2-372 limits assumed): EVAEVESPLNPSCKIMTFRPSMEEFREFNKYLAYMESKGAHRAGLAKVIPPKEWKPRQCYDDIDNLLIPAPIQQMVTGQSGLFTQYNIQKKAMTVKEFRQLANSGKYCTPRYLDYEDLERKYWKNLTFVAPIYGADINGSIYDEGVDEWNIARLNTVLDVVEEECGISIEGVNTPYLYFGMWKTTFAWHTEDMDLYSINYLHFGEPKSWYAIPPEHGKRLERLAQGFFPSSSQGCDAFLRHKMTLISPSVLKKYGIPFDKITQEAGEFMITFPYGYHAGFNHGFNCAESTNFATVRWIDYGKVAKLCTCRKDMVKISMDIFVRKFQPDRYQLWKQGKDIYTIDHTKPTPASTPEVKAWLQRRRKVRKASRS
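reagent = H3K9me3 peptide substrate, Fe(II), 2-oxoglutarate | system = GST-tagged GASC-1 (JMJD2C) catalytic fragment, aa 2-372 | amount = enzyme final amount 10 nM | read-out = Fall in 671/618 emission ratio as inhibition | medium = HEPES buffer, pH 7.5, plus ascorbate | schedule = 30 min reaction, 60 min detection, RT | measured by = LANCE TR-FRET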
IDH1 R132H inh: inhibitors of IDH1 R132H reductase, primary screen, biochemical, plate reader, single point | AID 624101, 2012 | inhibition, % at 10 µM | Isocitrate dehydrogenase [NADP] cytoplasmic (Homo sapiens), O75874 | diaphorase/resazurin fluorescence, 60 min | hit rate 0.18% among 70,000; in the data active = inhibition above about 34%; inconclusive = no clear call, values can overlap the other calls; inactive = below about 11%;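 also: 0% = DMSO and 100% = no enzyme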
Target sequence (O75874 whole entry R132H): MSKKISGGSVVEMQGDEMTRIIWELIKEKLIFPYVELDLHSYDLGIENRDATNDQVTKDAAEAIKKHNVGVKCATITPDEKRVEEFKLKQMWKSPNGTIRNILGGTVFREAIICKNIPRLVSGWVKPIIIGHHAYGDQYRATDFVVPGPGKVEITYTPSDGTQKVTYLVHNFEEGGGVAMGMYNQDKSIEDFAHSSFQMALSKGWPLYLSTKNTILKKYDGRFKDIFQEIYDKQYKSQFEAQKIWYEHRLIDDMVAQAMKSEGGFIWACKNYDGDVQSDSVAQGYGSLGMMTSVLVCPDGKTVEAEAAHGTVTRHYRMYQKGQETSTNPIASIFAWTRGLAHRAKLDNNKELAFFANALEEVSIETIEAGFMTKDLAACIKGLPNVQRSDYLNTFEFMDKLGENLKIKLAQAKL
T cruzi growth-1: T. cruzi intracellular proliferation inhibitors, primary screen, cell-based, beta-gal Tulahuen parasites, NIH3T3 host, luminescence | hit rate 5.9% among 77,000 | inhibition, % at 8.34 µM | T. cruzi beta-gal in NIH3T3, GalScreen luminescence, 90 h;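 active = mean inhibition above about 93%, with at least 55% of replicates each passing it, limit read from the data, passing the limit was not always enough; inconclusive = only one of those two conditions holds; inactive = neither condition holds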
T cruzi growth-2: T. cruzi intracellular proliferation inhibitors, confirmation, cell-based, NIH3T3 host, beta-gal parasite, luminescence, cherry-pick. shares compounds with T cruzi growth-1. T. cruzi beta-gal in NIH3T3, GalScreen luminescence, 90 h. inhibition, % at 8.35 µM. hit rate 72% among 5,600. AID 651739, 2012;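 active = mean replicate inhibition above about 95% and at least 55% of replicates individually reaching it, limit read from the data; inconclusive = only one of the two criteria is met; inactive = neither criterion is met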
T cruzi growth-3: inhibitors of intracellular T. cruzi replication, confirmation, NIH3T3 host cells, beta-gal parasites, cherry-pick, set 2. AID 651740, 2012. inhibition, % at 2.09 µM. T. cruzi beta-gal in NIH3T3, GalScreen luminescence, 90 h. shares compounds with T cruzi growth-1. hit rate 21% among 5,600;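 active = mean inhibition above about 95%, with at least 55% of replicates also reaching it, limit read from the data; inconclusive = meets just one of the two conditions; inactive = meets neither condition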;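 also: plate controls were neutral control median for no effect and positive control median for full effect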
3T3 cytotox: cytotoxicity in mouse NIH/3T3 fibroblasts, confirmation, cytotoxicity control for T. cruzi proliferation inhibitor project, cell-based, cherry-pick, single point; NIH/3T3 viability, CellTiter-Glo ATP luminescence, 90 h; shares compounds with T cruzi growth-1; hit rate 14% among 5,600; cytotoxicity (signal decrease), % at 8.35 µM;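 active = mean signal decrease across replicates above about 35% based on untreated-well scatter, with enough replicates individually passing, limit read from the data; inconclusive = no rule stated though some were filed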;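 also: 0% = median of neutral control wells and 100% = median of positive control wells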
NIH3T3 tox 2: NIH/3T3 fibroblast cytotoxicity, confirmation, cytotoxicity control, cell-based, cherry-pick, single point, set 2; shares compounds with T cruzi growth-1; NIH/3T3 viability, CellTiter-Glo ATP luminescence, 90 h; inhibition, % at 24.9 µM; hit rate 56% among 5,600; AID 651744, 2012;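 active = mean loss of cell viability signal at or above a set limit, and enough replicates individually reaching it; inconclusive = meets only the mean limit or only the replicate share; inactive = meets neither condition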;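 also: 0% = median of neutral control wells and 100% = median of positive control wells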
Numbers without * were called inactive; ? = inconclusive; / = no result shown; + = active, no number. The full list was thinned out, with hits kept by preference.

SMILES | KDM4C inh | IDH1 R132H inh | T cruzi growth-1 | T cruzi growth-2 | T cruzi growth-3 | 3T3 cytotox | NIH3T3 tox 2
C[C@@H]1CN([C@@H](C)CO)C(=O)Cc2cc(N(C)C)ccc2O[C@@H]1CN(C)Cc1ccc(Cl)c(Cl)c1 | / | 0 | 67 | / | / | / | /
CN(C)CCC(C)(O)Cc1ccccc1 (configuration not stated) | / | 0 | / | / | / | / | /
COc1ccc(S(=O)(=O)N(C)C[C@H]2OCCCC[C@H](C)Oc3ccc(NS(=O)(=O)c4ccc(C)cc4)cc3C(=O)N([C@H](C)CO)C[C@H]2C)cc1 | -1 | / | ? | 107* | 93 | -7 | 12
N#C[C@@H]1[C@@H](c2ccc(-c3cncnc3)cc2)[C@H](CO)N1C(=O)C1CCC1 | -2 | / | 103* | 77 | 41 | 3 | 2
N#C[C@H]1[C@H](c2ccccc2C2=CCCCC2)[C@H](CO)N1S(=O)(=O)c1ccccc1 | -1 | / | / | / | / | / | /
C[C@@H]1CN([C@@H](C)CO)S(=O)(=O)c2ccc(/C=C/c3ccccc3)cc2O[C@@H]1CN(C)Cc1cncnc1 | -3 | -4 | 108* | ? | 89 | 58* | 70*
Cc1ccc(-c2ccc3c(c2)O[C@@H](CN(C)C(=O)C2CCCCC2)[C@@H](C)CN([C@H](C)CO)S3(=O)=O)cc1 | -2 | / | 123* | 99* | 93 | 13 | 106*
C[C@H]1CN([C@@H](C)CO)C(=O)c2cc(/C=C/c3ccccc3)cnc2O[C@H]1CN(C)Cc1ccccc1F | -1 | 0 | 116* | 104* | 95 | 18 | 41*
COc1ccc(NC(=O)N(C)C[C@H]2Oc3cc(-c4cccc(C(=O)N(C)C)c4)ccc3S(=O)(=O)N([C@H](C)CO)C[C@@H]2C)cc1 | 3 | -1 | / | / | / | / | /
O=C(CN1CCOCC1)N1CCCCN2[C@H](CO)[C@H](c3ccc(C#Cc4ccccc4F)cc3)[C@H]2C1 | 1 | / | 118* | 87 | 20 | 19 | 95*
Cc1ccc(S(=O)(=O)NC(C)C(=O)Nc2ccc3c(c2)OCCO3)cc1 (configuration not stated) | / | 1 | / | / | / | / | /
Cc1noc(C)c1NC(=O)Nc1ccc2c(c1)C(=O)N(C)[C@@H]1CC[C@H](CC(=O)N[C@@H]3CCN(Cc4ccccc4)C3)O[C@H]1CO2 | 2 | / | 36 | / | / | / | /
COc1ccc(-c2ccc(CCC(=O)O)n2-c2ccc(C(=O)O)cc2)cc1 | / | 1 | / | / | / | / | /
CC(Sc1ncn[nH]1)C(=O)Nc1ccc(Cl)cc1 (configuration not stated) | / | 0 | / | / | / | / | /
C[C@@H]1CN([C@@H](C)CO)C(=O)c2cc(NC(=O)Cc3ccccc3)ccc2O[C@@H](C)CCCCO[C@H]1CN(C)C(=O)Nc1ccccc1 | -1 | -1 | / | / | / | / | /
O=C(/C=C/c1ccc(OCCCc2ccccc2)cc1)NO | / | 0 | / | / | / | / | /
C[C@@H]1CN([C@H](C)CO)C(=O)c2cccc(NC(=O)c3cnccn3)c2O[C@H]1CN(C)Cc1ccc(C(=O)Nc2ccccc2N)cc1 | 0 | / | / | / | / | / | /
CS(=O)(=O)N(CC(=O)Nc1cccc2ccccc12)c1ccc(I)cc1 | / | 0 | / | / | / | / | /
COCC#Cc1ccc([C@H]2[C@@H](CO)N3CCCCN(S(=O)(=O)c4ccc(OC)cc4)C[C@@H]23)cc1 | 0 | / | ? | 100* | 42 | 34 | 34*
C/C=C/c1ccc([C@@H]2[C@@H](CO)N(C(=O)CC)[C@H]2CNC(=O)CC2CC2)cc1 | -1 | / | 20 | / | / | / | /
O=C([C@H]1N[C@H]2c3ccc(/C=C/c4ccccc4)c(=O)n3C[C@H]2[C@@H]1CO)N1CCCCC1 | 0 | / | + | 28 | -31 | -9 | -18
COc1cccc(N(CC(=O)Nc2ccc(F)cc2F)S(C)(=O)=O)c1 | / | 0 | / | / | / | / | /
COc1ccccc1NC(=O)CSC1CC(=O)N(c2ccc(F)cc2)C1=O (configuration not stated) | / | 0 | / | / | / | / | /
C/C=C/c1ccc([C@H]2[C@@H](CO)N3CCCCN(S(=O)(=O)c4ccc(OC)cc4)C[C@H]23)cc1 | 13 | / | 85 | / | / | / | /
C[C@@H]1CN([C@H](C)CO)C(=O)c2cc(NC(=O)C3CCCCC3)ccc2O[C@@H](C)CCCCO[C@H]1CN(C)Cc1ccc(C(F)(F)F)cc1 | -1 | / | ? | 101* | 109* | 11 | 49*
SMILES | KDM4C inh | IDH1 R132H inh | T cruzi growth-1 | T cruzi growth-2 | T cruzi growth-3 | 3T3 cytotox | NIH3T3 tox 2
C[C@H]1CN([C@@H](C)CO)C(=O)Cc2cc(NS(=O)(=O)c3ccccc3)ccc2O[C@H]1CN(C)Cc1ccc2c(c1)OCO2 | 1 | 2 | 31 | / | / | / | /
O=C(CC1NC2CCCCC2NC1=O)Nc1ccc(Cl)cc1 (configuration not stated) | / | 0 | / | / | / | / | /
O=C(Nc1ccccc1)N1CCCCN2[C@H](C1)[C@H](c1ccc(-c3ccccc3)cc1)[C@@H]2CO | 0 | / | 128* | 103* | 43 | 12 | 9
Cc1ccc(OCC(=O)Nc2cc(Cl)ccc2N2CCOCC2)c(C)c1 | / | 1 | / | / | / | / | /
O=C(CSc1nnc(-c2ccncc2)n1-c1ccc(Cl)cc1)Nc1ccc(F)cc1F | / | 0 | / | / | / | / | /
c1ccc(-c2noc(CSc3nnc(C4CC4)n3-c3ccccc3)n2)cc1 | / | 0 | / | / | / | / | /
Cc1ccc(SCCCCSc2nc(C)cc(=O)[nH]2)cc1 | / | 1 | / | / | / | / | /
COc1cccc(CNC(=O)[C@@H]2[C@@H](CO)[C@@H]3Cn4c(cccc4=O)[C@H]2N3C(=O)C2CCCCC2)c1 | -1 | / | 96* | 42 | 26 | 20 | 1
COc1ccccc1C#Cc1ccc2c(c1)O[C@@H](CN(C)Cc1cccnc1)[C@@H](C)CN([C@H](C)CO)S2(=O)=O | -1 | / | / | / | / | / | /
CC(NS(=O)(=O)c1ccccc1)C(=O)Nc1ccccc1F (configuration not stated) | / | 0 | / | / | / | / | /
C[C@@H](O)C#Cc1ccc([C@@H]2[C@H](CO)N3CCCCN(C(=O)c4cccc(F)c4)C[C@@H]23)cc1 | 1 | / | 89 | / | / | / | /
CCCC#Cc1ccc2c(c1)O[C@@H](CN(C)Cc1cncnc1)[C@H](C)CN([C@@H](C)CO)S2(=O)=O | -1 | -1 | 48 | / | / | / | /
C[C@@H]1CCCCO[C@H](CN(C)S(=O)(=O)c2ccc(Cl)cc2)[C@@H](C)CN([C@@H](C)CO)C(=O)c2cc(NC(=O)Nc3ccc(C(F)(F)F)cc3)ccc2O1 | 3 | / | ? | 106* | 110* | 28 | 34*
C[C@@H]1CN([C@@H](C)CO)C(=O)c2cc(NC(=O)Cc3ccccc3)ccc2O[C@H]1CN(C)Cc1ccc(Oc2ccccc2)cc1 | -2 | / | 40 | / | / | / | /
COc1cccc(-c2ccc3c(c2)O[C@H](CN(C)C(=O)C2CCC2)[C@H](C)CN([C@H](C)CO)S3(=O)=O)c1 | -4 | 0 | 69 | / | / | / | /
